PubChem BioAssay AID1040 (The Scripps Research Institute Molecular Screening Center, 2008)
Out of some 200,000 compounds screened, about 2,000 (1%) were called active.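 Rule for the calls: active = inhibition above the campaign mean inhibition of all tested compounds plus 3 SD (cut at about 20% in these data); inactive = the rest.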 The full list was thinned out, with actives kept by preference.

Target: Neuropeptide Y receptor type 1 (Homo sapiens) (UniProt P25929)
Experiment: NPY-Y1 receptor antagonists, primary screen, cell-based (AID 1040);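 note: 0% = DMSO wells given NPY plus isoproterenol and 100% = isoproterenol alone without NPY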
Conditions: HEK293-CNG Y1 cells, membrane potential fluorescence; at 3.6 µM; stronger effect = higher value; NPY at EC95, then isoproterenol
Summary of the method: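 material = HEK293 cells with Y1 receptor plus CNG channel | also added = NPY 25 nM then isoproterenol 1 µM plus Ro 20-1724 25 µM | schedule = dye 3 h, compound 60 min room temperature, stimulation 45 min | measured by = membrane potential fluorescence | benchmarks = high control isoproterenol alone, low control NPY with isoproterenol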

Sequence of Neuropeptide Y receptor type 1 (Homo sapiens) (P25929 whole entry, looked up): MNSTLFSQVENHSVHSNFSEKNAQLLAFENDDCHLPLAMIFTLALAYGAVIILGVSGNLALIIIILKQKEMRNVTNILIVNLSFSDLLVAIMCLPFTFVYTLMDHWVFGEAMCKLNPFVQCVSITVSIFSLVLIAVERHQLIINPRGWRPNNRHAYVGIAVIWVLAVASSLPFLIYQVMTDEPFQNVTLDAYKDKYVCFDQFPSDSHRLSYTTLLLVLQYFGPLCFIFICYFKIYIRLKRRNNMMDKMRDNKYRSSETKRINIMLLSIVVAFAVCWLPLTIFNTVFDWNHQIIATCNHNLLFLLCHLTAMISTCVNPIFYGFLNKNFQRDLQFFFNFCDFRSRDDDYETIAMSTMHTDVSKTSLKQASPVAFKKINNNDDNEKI

inhibition, inactive:
Cc1nn(CC(=O)Nc2ccc(C#N)cc2)c(C)c1[N+](=O)[O-] -0.39%
CS(=O)(=O)N(CC(=O)N1CCCC1)Cc1ccccc1 1.29%
CCn1c(COc2ccccc2)nnc1SCC(=O)NCc1ccco1 -4.68%
CCO[C@H]1OC(C(=O)O)=C[C@@H](C2CCCCC2)[C@@H]1CCCO -4.69%
C/C(=N\NC(=S)NCc1ccccc1)C1CCCCC1 3.71%
COc1ccc(-c2[nH]ncc2/C=N/NC(=O)c2cc(Br)ccc2O)c(OC)c1 4.29%
O=C(Nc1cccc(Cl)c1)Nc1ccccc1NS(=O)(=O)c1cccs1 -7.2%
CCOC(=O)c1[nH]c2c(c1C)C(=O)CC(c1ccc(N(C)C)cc1)C2 (stereo not drawn) 6.58%
OCC1(Cc2ccccc2)CCN(Cc2cc3ccccc3o2)CC1 9.75%
Cc1coc(C)c1C(=O)CC1(O)C(=O)N(C)c2ccc(Cl)cc21 (stereo not drawn) 1.88%
O=C(C1CCCN1S(=O)(=O)c1ccc(Br)cc1)N1CCOCC1 (stereo not drawn) -0.15%
Cc1c(NC(=S)NC(=O)CCc2ccccc2)c(=O)n(-c2ccccc2)n1C 4.67%
CCc1cc2c(NC3CCCC3)ncnc2s1 -1.37%
O=C(Nc1cccc(F)c1)c1ccc(S(=O)(=O)N2CCCC2)cc1 -0.82%
COC(=O)c1ccc(C2C(Oc3ccccc3C)C(=O)N2CCc2ccc(OC)c(OC)c2)cc1 (stereo not drawn) 8.91%
O=c1c2ccccc2c(-c2ccccc2)nn1Cc1ccccc1 0.35%
CCC(=O)Nc1ccc(S(=O)(=O)NCC2CCCO2)cc1 (stereo not drawn) -5.94%
CC1(C)C2CC=C(/C=N/NC(=O)C3CC3)C1C2 (stereo not drawn) 4.14%
COc1ccc(OC)c(NC(=O)CN(Cc2ccc(Cl)cc2)S(C)(=O)=O)c1 -0.76%
O=C(O)c1ccc(/C=N/NC(=S)NCc2ccccc2)cc1 4.72%
COc1ccc2c3c(c(=O)oc2c1OCC(=O)C(C)(C)C)CCCC3 10.2%
O=C(Nc1ccc2ccccc2c1)/C(=C/c1cccc(Br)c1)NC(=O)c1ccco1 7.08%
COc1cc2c(cc1/C=C1/NC(=O)N(c3ccccc3)C1=O)OCO2 6.09%
Cc1ccc(-n2nc3cc(C)c(NC(=O)c4cccnc4)cc3n2)cc1 -4.27%
CC(Oc1ccccc1F)C(=O)NN (stereo not drawn) 2.86%
Cc1ccc(NC(=O)C(=O)NCC2CCN(C(=O)c3cccc([N+](=O)[O-])c3)CC2)cc1 -1.84%
CC(=O)c1cc(-c2ccccc2)n(CCC(=O)NC2CCCCCC2)c1C 2.33%
CN(C)CCNC(=O)/C(=C/c1cccc([N+](=O)[O-])c1)NC(=O)c1ccccc1 2.65%
Cc1ccc(OCC(=O)N/N=C\c2ccco2)c(C)c1 7.4%
CC(NC(=O)COC(=O)c1ccc(Cl)cc1O)c1ccc(F)cc1 (stereo not drawn) -0.49%
COc1ccc(C(C[N+](=O)[O-])n2nc(C)cc2C)cc1 (stereo not drawn) -2.49%
O=C(CSc1nc2ccc(Nc3nc(N4CCOCC4)nc(N4CCOCC4)n3)cc2s1)NCc1ccco1 2.78%
O=S(=O)(O)c1nc2ccccc2n1Cc1ccc(Cl)cc1Cl -2.49%
Cc1ccc(OCC(=O)NC(C)c2ccccc2)c([N+](=O)[O-])n1 (stereo not drawn) 19.9%
N#Cc1c(N)nc2c3c(sc(=N)c2c1N)NC(=O)CC3c1ccccc1Cl (stereo not drawn) 1.18%
COC(=O)c1nc2n(n1)C(c1ccc([N+](=O)[O-])cc1)C(C(=O)Nc1ccc(Cl)cc1)=C(C)N2 (stereo not drawn) -1.89%
CC1(C)OC(=O)C(=CNC(CO)C(=O)O)C(=O)O1 (stereo not drawn) 0.88%
COc1ccc(C(=O)Nc2c(Cl)cc(Cl)cc2C(=O)N2CCC(C)CC2)cc1 7.28%
c1ccc(-c2cc(N3CCCCC3)c3ccccc3n2)cc1 15.9%
CC(=O)Nc1cccc(-c2nc3ccccc3s2)c1C 3.27%
c1ccc2[nH]c(-c3nc4ccccc4[nH]3)nc2c1 0.38%
ClC1(Cl)CC1CSc1ncn[nH]1 (stereo not drawn) 3.1%
Fc1ccc2nc(-c3ccccc3)nc(SCc3nnc(-c4ccccc4)o3)c2c1 2.58%
CC(=O)c1cccc(CN2CCC(CO)(Cc3ccccc3)CC2)c1 2.21%
O=C(O)CCc1nc2cc(Cl)ccc2n(Cc2ccccc2)c1=O 5.7%
O=C(c1ccc(Cl)cc1)c1ccc(OCC(O)CN2CCCCC2)cc1 (stereo not drawn) 6.02%
Cc1ccc(-n2nc3cc(Cl)c(NC(=O)c4ccco4)cc3n2)cc1 -10%
Cc1ccc(C(C(=O)NCc2ccco2)N(CC2CCCO2)C(=O)Cn2nnc3ccccc32)cc1 (stereo not drawn) 2.99%
O=C(NNC1=C(C(=O)C(F)(F)F)CCC1)c1ccncc1 0.61%
Cc1ccc2c(c1)C1CN(C)CCC1N2C(=S)Nc1ccc(Cl)cc1Cl (stereo not drawn) 0.03%

inhibition, active:
O=c1c2ccccc2c(-c2ccc(F)cc2)nn1-c1ccc(C(F)(F)F)cc1 21.4%
Cc1ccc(/C=N/NC(=O)COc2ccccc2-c2ccccc2)cc1 22.8%
Cc1cc2nc(-c3ccc(NC(=O)c4cccnc4)cc3)oc2cc1C 29.8%
OC(COCCC12CC3CC(CC(C3)C1)C2)CN1CCCCC1 (stereo not drawn) 26.9%
C=CCSc1nc2c(c(=O)[nH]1)C(C(C)C)C(C#N)=C(N)O2 (stereo not drawn) 77.2%
O=C(O)CSc1nccc2ccccc12 21.7%
CC(=O)OC(C)C[N+](C)(C)C (stereo not drawn) 25.2%
Nc1nonc1-c1nc2ccccc2n1Cc1ccc(F)cc1 33.9%
COc1ccccc1Nc1ncnc2c1oc1ccccc12 21.3%
CCS(=O)(=O)n1nc(-c2ccccc2)nc1SCc1ccccc1 28.2%
c1ccc(-c2ccccc2OCCN2CCCCC2)cc1 22.3%
O=C(NCCCN1CCOCC1)c1cnn2c(-c3ccccc3)cc(-c3ccccc3)nc12 30.1%
CCN1CCN(c2c(Cl)cccc2NC(=O)c2ccc(Br)o2)CC1 23.8%
